Assay [1] relates to IGROV-1. Nature of the assay: Antiproliferative activity against human IGROV1 cells after 72 hrs. The class given is functional, cell-based. As to conditions: IGROV-1, 72 h. The procedure, abridged: (§1)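 Ovarian carcinoma cells in log-phase growth were seeded in duplicate. Drug was added 24 h after seeding and exposure lasted 72 h. Cells were harvested and counted with a cell counter. IC₅₀ is the concentration giving a 50% drop in cell number versus untreated control.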

Assay [2] in a line: Antiproliferative activity against human cisplatin-resistant IGROV1/Pt1 cells with p53 mutation after 72 hrs. In kind it is functional, cell-based, IGROV-1. The method, boiled down: as §1
Assay [3] has as its system NB-4. Nature of the assay: Antiproliferative activity against human NB4 cells after 72 hrs. The class given is functional, cell-based. The note with it: NB-4, 72 h. The method, boiled down:
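Leukemia cells were exposed to drug for 24 h, and growth inhibition was assessed at 72 h by cell counting. IC₅₀ is the concentration giving a 50% drop in cell number versus untreated control.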

For assay [4], the system named is IGROV-1. Nature of the assay: Cell cycle arrest in IGROV1 cells assessed as accumulation at G1/S phase by FAC scan flow cytometry. The note with it: Homo sapiens. The class given is functional, cell-based. The procedure, abridged: (§2)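 Cells treated at the IC₈₀ concentration. Cell cycle distribution of propidium iodide-stained cells measured by FACScan flow cytometry at 24, 48 and 72 h of treatment. One experiment representative of three.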
On the technique in general: Flow cytometry measures light scatter and fluorescence of single cells or particles in a stream.

In assay [5] the test system is IGROV-1. Nature of the assay: Induction of DNA damage in IGROV1 cells assessed as H2AX histone phosphorylation after 6 hrs. In kind it is functional, cell-based. As to conditions: Homo sapiens.
The subject of assay [6] is IGROV-1. Nature of the assay: Cell cycle arrest in IGROV1 cells assessed as accumulation at subG1 phase by FAC scan flow cytometry. The class given is functional, cell-based. The note with it: Homo sapiens, TDE = time-dependent effect. The procedure, abridged: as §2
Assay [7] deals with IGROV-1. As to the kind of experiment: Induction of DNA damage in IGROV1 cells assessed as RPA2 protein phosphorylation after 6 hrs. The class given is functional, cell-based. The note with it: Homo sapiens.
In assay [8] the test system is IGROV-1. Nature of the assay: Induction of DNA damage in IGROV1 cells assessed as p53 protein phosphorylation after 6 hrs. The class given is functional, cell-based. The note with it: Homo sapiens.
Assay [9] deals with IGROV-1. As to the kind of experiment: Induction of apoptosis in IGROV1 cells after 72 hrs by TUNEL assay. In kind it is functional, Homo sapiens. On the set-up: concentration or dose not given beside the values. The procedure, abridged:
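Cells exposed to drug for 72 h, fixed in 4% paraformaldehyde for 60 min at room temperature, then washed and resuspended in ice-cold PBS. Apoptosis detected by TUNEL and analyzed by flow cytometry.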

In assay [10] the target is T1, MAP kinase p38 (Homo sapiens) (UniProt O15264+Q15759+Q16539+P53778). As to the kind of experiment: Activation of p38 kinase in IGROV1 cells assessed as phosphorylation after 18 hrs. In kind it is cell-based. The note with it: IGROV-1. The method, boiled down: (§3)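 Cells treated for 18 h at each compound's IC₈₀ concentration. Lysates analyzed by Western blot with phospho-specific antibodies to detect activated JNK and p38.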

Assay [11] concerns the target c-Jun N-terminal kinase, JNK (Homo sapiens) (UniProt P45983+P53779+P45984). As to the kind of experiment: Activation of JNK in IGROV1 cells assessed as phosphorylation after 18 hrs. In kind it is cell-based. As to conditions: IGROV-1. The procedure, abridged:
as §3

The target in assay [12] is T1, MAP kinase p38 (Homo sapiens). As to the kind of experiment: Activation of p38 kinase in IGROV1/Pt1 cells with p53 mutation assessed as phosphorylation after 18 hrs. The class given is cell-based. The note with it: IGROV-1. The procedure, abridged: as §3
The mark [13] stands for this setting: Homo sapiens, IGROV-1/Pt1, 72 h.

Broadly, the IC50 is the concentration needed to halve the response being measured.

Activity calls are given as the source filed them. The rule behind the calls is not given here.

For the compound `COc1ccc(-c2ccc(/C=C(\Br)C(=O)O)cc2)cc1C12CC3CC(CC(C3)C1)C2`, the results for the IC50 in assay [1], in assay [2] (setting [13]) and in assay [3] were > 20000 nM, > 20000 nM and 17900 nM, respectively.
As to `COc1ccc(-c2ccc(/C=C/C(=O)O)cc2)cc1C12CC3CC(CC(C3)C1)C2`, the result in assay [4], in assay [5], in assay [7] and in [8] was Active. Further, the Activity entry in assay [6] is “tde”; in assay [9] it was 47%. For the same compound, the IC50 in [1] stood at 1190 nM; in [2] (setting [13]), 1430 nM; in [3] it was 1100 nM.
As to `O=C(O)C#Cc1ccc(-c2cc3c(c(C45CC6CC(CC(C6)C4)C5)c2)OCO3)cc1`, the IC50 in assay [1] is 3600 nM; in assay [2] (setting [13]) it was 4800 nM; in [3], 2000 nM.
The corresponding values for `CC(=O)NCc1cc(-c2ccc(/C=C/C(=O)O)cc2)cc(C23CC4CC(CC(C4)C2)C3)c1O` are 1240 nM, 2890 nM and 990 nM.
As for `Cl.NCc1cc(-c2ccc(/C=C/C(=O)O)cc2)cc(C23CC4CC(CC(C4)C2)C3)c1O`, the result in assay [4], in [7] and in assay [8] was Active. For the same compound, the Activity entry in [6] was “tde”; in assay [9], 55%. Moreover, the 50% inhibitory concentration (IC50) was 450 nM in assay [1], 390 nM in assay [2] (setting [13]) and 180 nM in [3].
Take `O=C(O)/C=C/c1ccc(-c2cccc(C34CC5CC(CC(C5)C3)C4)c2)cc1`: the figures for the IC50 in assay [1] and in assay [2] (setting [13]) were 18800 nM and 21900 nM, respectively.
With `COc1cc(-c2ccc(/C=C/C(=O)O)cc2)cc(C23CC4CC(CC(C4)C2)C3)c1O`, the IC50 in assay [1] came out at 520 nM; in assay [3] it was 270 nM.
With `COc1ccc(-c2ccc(C#CC(=O)O)cc2)cc1C12CC3CC(CC(C3)C1)C2`, the figures for the IC50 in assay [1] and in assay [2] (setting [13]) were 1700 nM and 4800 nM, respectively.
On to `O=C(O)/C=C/c1ccc(-c2cc3c(c(C45CC6CC(CC(C6)C4)C5)c2)OCO3)cc1`, for which the result in assay [4], in assay [7], in assay [8], in assay [10] and in assay [11] was Active. The Activity entry is “tde” in [6] and 50% in [9]. The values for the IC50 in assay [1], in assay [2] (setting [13]) and in assay [3] were 390 nM, 460 nM and 260 nM, respectively.
`O=C(O)/C=C/c1ccc(-c2cc3c(c(C45CC6CC(CC(C6)C4)C5)c2)OCCO3)cc1`: the result in [4], in assay [7] and in [8] was Active. Moreover, the results for the Activity result in assay [6] and in [9] were “tde” and 30%, respectively. Further, the figures for the half-maximal inhibitory concentration (IC50) in assay [1], in [2] (setting [13]) and in assay [3] were 230 nM, 480 nM and 110 nM, respectively.
On to `COc1ccc(-c2ccc(/C=C(/Br)C(=O)O)cc2)cc1C12CC3CC(CC(C3)C1)C2`, for which the 50% inhibitory concentration (IC50) in assay [1] was 30600 nM; in assay [2] (setting [13]) it was > 10000 nM; in assay [3], 41000 nM.
In the case of `O=C(O)/C=C/c1ccc(-c2ccc(O)c(C34CC5CC(CC(C5)C3)C4)c2)cc1` [ADAROTENE], the result in [7], in [8] and in [12] was Active. The same compound came in with an IC50 in assay [2] (setting [13]) of 400 nM. Moreover, the Activity in assay [9] stood at 51%.
In the case of `COc1c(O)cc(-c2ccc(/C=C/C(=O)O)cc2)cc1C12CC3CC(CC(C3)C1)C2`, the result in [4], in assay [7] and in assay [8] was Active. The values for the Activity entry in assay [6] and in assay [9] were “tde” and 20%, respectively. Besides, the IC50 was found to be 570 nM in [1], 970 nM in assay [2] (setting [13]) and 550 nM in assay [3].
As for `COc1cc(-c2ccc(/C=C/C(=O)O)cc2)cc(C23CC4CC(CC(C4)C2)C3)c1OC`, the results for the 50% inhibitory concentration (IC50) in assay [1], in assay [2] (setting [13]) and in assay [3] were 710 nM, 2400 nM and 1890 nM, respectively.
Consider `O=C(O)/C=C/c1ccc(-c2cc(CO)c(O)c(C34CC5CC(CC(C5)C3)C4)c2)cc1`, for which the result in assay [7] and in assay [8] was Active. The values for the IC50 in [1], in [2] and in assay [3] were 760 nM, 1040 nM and 190 nM, respectively. The compound also displayed an Activity in [9] of 45%.
Regarding `O=C(O)/C(Br)=C\c1ccc(-c2cc3c(c(C45CC6CC(CC(C6)C4)C5)c2)OCO3)cc1`, the values for the IC50 in [1], in assay [2] (setting [13]) and in assay [3] were 36600 nM, 34100 nM and 72300 nM, respectively.
The corresponding values for `O=Cc1cc(-c2ccc(/C=C/C(=O)O)cc2)cc(C23CC4CC(CC(C4)C2)C3)c1O` are 1640 nM, 2720 nM and 1610 nM.

The values above are taken from ChEMBL document CHEMBL1149584, “Synthesis and structure-activity relationships of new antiproliferative and proapoptotic retinoid-related biphenyl-4-yl-acrylic acids” (Bioorg Med Chem, 2007).
